Compound activity from PubChem.
Compounds with a hit are over-represented: about 4.5% of the library has one in this group of screens.
Mdm2 ligase inh: MDM2-luciferase reporter signal enhancers, primary screen, MDM2 E3 ligase inhibitor project, cell-based, luminescence, 1536-well | actives 0.11% (n = 210,000) | E3 ubiquitin-protein ligase Mdm2 (Homo sapiens), Q00987 | signal enhancement, % at 5 µM | cell-based MDM2 ubiquitination luciferase reporter, 2 h; 0 = plate control, 100 = twice control, blank-subtracted | AID 1230, 2008;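 active = signal enhancement of 30% or more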;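 also: luminescence tracks abundance of the self-degrading MDM2-luciferase fusion protein; higher signal means inhibition of MDM2 E3 ligase activity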
Target sequence (Q00987 whole entry, looked up, the tested form may be a part): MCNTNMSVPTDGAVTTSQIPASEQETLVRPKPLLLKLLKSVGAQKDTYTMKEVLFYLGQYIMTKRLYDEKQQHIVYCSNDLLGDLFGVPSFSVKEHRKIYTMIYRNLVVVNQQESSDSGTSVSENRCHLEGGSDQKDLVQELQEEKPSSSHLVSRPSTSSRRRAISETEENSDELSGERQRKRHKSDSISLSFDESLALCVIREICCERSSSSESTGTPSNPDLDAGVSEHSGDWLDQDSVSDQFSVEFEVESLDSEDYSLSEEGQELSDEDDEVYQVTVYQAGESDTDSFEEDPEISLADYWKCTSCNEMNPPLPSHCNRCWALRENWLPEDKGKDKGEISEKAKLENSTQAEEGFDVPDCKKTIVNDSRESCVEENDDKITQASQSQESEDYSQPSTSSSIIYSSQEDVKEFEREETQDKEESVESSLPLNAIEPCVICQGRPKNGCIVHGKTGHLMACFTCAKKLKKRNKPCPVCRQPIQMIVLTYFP
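Test system: mammalian cells stably expressing self-ubiquitinating, self-degrading MDM2 E3–luciferase fusion; Amount: 2000 cells in each well; Medium: DMEM; Schedule: 4 h settle plus 2 h compound, 37 °C; Technique: SteadyLite luciferase luminescence after 15 min room-temperature reagent incubation; Benchmarks: plate control and blank wells.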
AHR activator: AHR activators, primary screen, cell-based, luminescence, luciferase reporter, human; Aryl hydrocarbon receptor (Homo sapiens), P35869; AHR-responsive luciferase reporter cells; activation, % at 5 µM; actives 2.5% (n = 320,000); in the data active = activation above about 47%
PERK inhibitor: block of dimerizer-induced PERK translation repression, primary screen, PERK inhibitor project, CHO PERK-DD cells, SEAP luminescence, HTS. Eukaryotic translation initiation factor 2-alpha kinase 3 (Homo sapiens), Q9NZJ5. CHO PERK-DD fusion, SEAP luminescence translation reporter. inhibition, % at 5.6 µM. actives 0.17% (n = 220,000);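 active = inhibition above the mean inhibition of all tested compounds plus 3 SD, set separately per screening campaign, cut at about 2.9% in these data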;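 also: PERK kinase domain activated by AP20187 dimerizer at 100 nM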
APP 5'UTR act: activators of APP 5'UTR luciferase reporter, primary screen, SH-SY5Y cells; actives 1% (n = 190,000); activation, % at 2 µM; AID 1276, 2008; SH-SY5Y APP 5'UTR luciferase reporter, luminescence; zero percent = DMSO vehicle wells;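 active = activation above a set limit, based on mean plus 3 SD of controls, cut at about 140% in these data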
STAT1 activator: STAT1 signaling activators, primary screen, cell-based, HTS, luciferase reporter; NIH 3T3 STAT1-luciferase reporter, IFN-gamma, luminescence; 100% = IFN-gamma alone, no compound; activation (% of control), % at 5.5 µM; actives 2.6% (n = 200,000); AID 932, 2007;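 active = activation above the screen-wide mean activation plus 3 SD, cut at about 130% in these data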
NF-kB expr up: activators of NF-kB expression in neurons, primary screen, cell-based, HTS; human neuronal cells, NF-kB reporter expression; stronger effect = higher value; fold change at 12.5 µM; actives 1.6% (n = 190,000); AID 1239, 2008; in the data active = fold change above about 3.3
STAT1 activ conf: STAT1 signaling activators, confirmation, cell-based, HTS, luciferase reporter. shares compounds with STAT1 activator. NIH 3T3 STAT1-luciferase reporter, IFN-gamma potentiation, luminescence; 100% = IFN-gamma EC80 alone, no compound. activation (% of control), % at 5.7 µM. actives 97% (n = 1,200);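 active = activation above a set limit carried over from the earlier primary STAT1 screen, cut at about 140% in these data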
NFkB act: NF-kB reporter activators, TNF-alpha stimulated, counter-screen for STAT1 activator project, cell-based, HEK293T, luciferase luminescence. shares compounds with STAT1 activator. 100% = TNF-alpha with vehicle only. activation (% of control), % at 5.7 µM. actives 43% (n = 1,200). AID 1306, 2008;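 active = activation above the mean of solvent-only control wells plus 3 SD, set per campaign, cut at about 130% in these data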;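 also: TNF-alpha given at a submaximal dose yielding about 80% of full reporter signal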
STAT3 act 2: STAT3 reporter activation by STAT1 hits, confirmation, counter-screen for STAT1 activator project, U3A cells, luciferase, luminescence. IL-6; cells lack STAT1; 100 = IL-6 alone, no compound effect. actives 46% (n = 1,200). shares compounds with STAT1 activator. activation (% of control), % at 5.7 µM. AID 1316, 2008;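 active = activation above the solvent-only control well mean plus 3 SD, set per plate batch, cut at about 110% in these data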;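 also: higher means more STAT3 reporter activation so hits are non-selective activators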
A number is an active result; n = inactive; x = not tested or not shown.

SMILES | Mdm2 ligase inh | AHR activator | PERK inhibitor | APP 5'UTR act | STAT1 activator | NF-kB expr up | STAT1 activ conf | NFkB act | STAT3 act 2
COc1ccc2oc(-c3ccco3)cc(=O)c2c1 | n | n | n | n | 160 | n | 183 | n | n
Cc1cccc(Nc2nc3c(s2)CCCC3)c1 | n | n | n | n | 164 | 6.6 | 208 | 146 | n
Nc1nc2ccc(-c3nc4ccccc4o3)cc2s1 | n | n | n | 157 | 152 | 10 | 231 | n | n
O=C(COC(=O)c1ccccc1[N+](=O)[O-])NCCCc1ccccc1 | x | n | x | x | x | x | x | x | x
CN1CCN(c2ccc(NC(=O)c3ccc(Br)o3)cc2)CC1 | x | n | x | x | x | x | x | x | x
Cc1ccc(S(=O)(=O)Nc2cc(S(=O)(=O)N3CCOCC3)ccc2NCC2CCCO2)cc1 (stereo unspecified) | x | n | x | x | x | x | x | x | x
CC(C)(C)c1ccc2c(c1)C(=O)c1ccccc1C2=O | n | n | n | 162.5 | 161.5 | 5.27 | 208.9 | n | n
CC(C)(C)C1C/C(=C/c2ccccn2)C(=O)/C(=C/c2ccccn2)C1 (stereo unspecified) | n | n | n | n | 221.4 | n | 198.6 | n | n
CCN(c1ccccc1C)S(=O)(=O)c1cc2c3c(c1)CCC(=O)N3CCC2 | x | n | x | x | x | x | x | x | x
O=C1[C@H]2[C@@H](c3ccc(F)cc3)N3C(=O)N(c4cccc(F)c4)C(=O)[C@@]3(Cc3ccc(Cl)cc3)[C@H]2C(=O)N1C1CCCCC1 | x | n | x | x | x | x | x | x | x
O=C(Nc1ccc2nsnc2c1)c1ccc2c(c1)OCO2 | n | n | n | 150.0 | 153.9 | 7.02 | 213.8 | n | n
CSc1ccc(-c2nnn(Cc3ccc(Br)cc3)n2)cc1 | n | n | n | n | n | n | x | x | x
CCN(Cc1ccncc1)C(=O)c1cc(Br)cc(Br)c1O | n | n | n | n | n | n | x | x | x
O=C(C(Cl)Cl)N1c2ccccc2OCC1c1ccccc1 (stereo unspecified) | n | n | n | n | n | n | x | x | x
Cc1cc(OC(C)C(=O)N2CCN(c3ccccc3)CC2)c2c(C)c(C)c(=O)oc2c1 (stereo unspecified) | x | n | x | x | x | x | x | x | x
Cc1cc(C(=O)O)ccc1N=Cc1c(O)ccc2ccccc12 | x | n | x | x | x | x | x | x | x
Cc1ccc(OCC(=O)N2CCc3ccccc32)cc1 | n | n | n | 156 | 155 | n | 192 | 134 | n
COc1cc(C(=O)OCCN2CCOCC2)ccc1O | n | n | n | n | n | n | x | x | x
CN(C)S(=O)(=O)N1CCC(Oc2cccc(C(=O)N3CCCCCCC3)c2)CC1 | x | n | x | x | x | x | x | x | x
N#C/C(=C/c1ccco1)c1nc2ccccc2s1 | n | n | n | 186 | 165 | 8.1 | 226 | n | 140
O=C(O)c1ccc(-c2ccccc2)[nH]1 | n | n | n | n | n | n | x | x | x
Cc1cccc(CN2CCN(C(=O)CCc3nnc(C4CCCCC4)o3)CC2)c1 | n | n | n | n | n | n | x | x | x
COCCCNc1nc2ccccc2nc1NS(=O)(=O)c1cccc(C)c1 | x | n | x | x | x | x | x | x | x
CS(=O)(=O)c1ccccc1COC(=O)Nc1ccc(Cl)cc1 | n | n | n | n | n | n | x | x | x
Cc1cc(-c2onc(C)c2C(N)=O)no1 | n | n | n | x | x | x | x | x | x
SMILES | Mdm2 ligase inh | AHR activator | PERK inhibitor | APP 5'UTR act | STAT1 activator | NF-kB expr up | STAT1 activ conf | NFkB act | STAT3 act 2
O=C(COc1ccccc1)Nc1ccc(Cl)cn1 | n | n | n | n | n | n | x | x | x
COc1ccccc1CC(=O)Nc1ccc2[nH]ncc2c1 | x | n | x | x | x | x | x | x | x
CC(C)(C)c1ccc(OCCn2ccccc2=O)cc1 | n | n | n | n | 176.6 | 5.45 | 197.3 | n | 116.7
O=C(COc1ccccc1Cl)Nc1ccc(Cl)cn1 | n | n | n | 198.0 | 150.8 | 6.84 | 198.3 | n | n
COc1ccc(/C=C(\C#N)c2n[nH]c(Cn3cncn3)n2)cc1 | n | n | n | n | n | n | x | x | x
CCCOc1ccc(N2C(=O)CC(NCC(=O)OCC)C2=O)cc1 (stereo unspecified) | x | n | x | x | x | x | x | x | x
Brc1ccc(-c2csc(N3CCOCC3)n2)cc1 | n | n | n | n | 150.8 | 3.36 | 190.2 | 137.2 | n
C/C(=N/NC(=O)c1ccoc1C)c1cccc(NC(=O)C(F)(F)F)c1 | n | n | n | n | 155.7 | n | n | n | n
Cc1cc(C(=O)Nc2ccccc2)oc1C | n | n | n | n | 155 | 3.5 | 170 | 136 | n
CCOc1ccccc1NS(=O)(=O)c1c(C)[nH]c(C)c1C(=O)N1CCCCC1 | x | n | x | x | x | x | x | x | x
O=C(Nc1cccnc1)c1cc2c(ccc3ccccc32)o1 | n | n | n | 220 | 177 | 5.3 | 260 | 144 | 111
COc1ccccc1/C=N\N=C(\N)c1ccccn1 | n | 71.3 | n | n | 161.7 | n | 190.1 | n | n
CCc1ccc(NC(=O)c2ccccc2Br)cc1 | n | n | n | n | 155.1 | 4.15 | 177.3 | 137.8 | n
Cc1ccccc1CC1SC(N)=NC1=O (stereo unspecified) | x | n | x | x | x | x | x | x | x
O=C(NCCCc1ccccc1)N1CCOCC1 | x | n | n | n | n | x | x | x | x
COc1cccc(Nc2c3c(nc4c(-c5ccccc5)c(C)nn24)CCC3)c1 | n | n | n | n | n | n | x | x | x
CCOc1ccc(-c2nnc3ccc(SC(C)C)nn23)cc1 | n | 51 | n | n | n | n | x | x | x
CC(SC1=NCCS1)C(=O)Nc1nnc(-c2ccc(Cl)cc2)s1 (stereo unspecified) | n | n | n | n | n | n | x | x | x
N#C/C(=C\c1cccnc1)c1nc2c(s1)CCCC2 | n | n | n | 146.9 | 165.2 | 4.16 | 184.6 | n | n
N#C/C(=C/c1ccc(N2CCOCC2)o1)C(=O)Nc1ccccc1 | n | x | n | 162 | 160 | 4.4 | 195 | n | n
c1ccc(CNc2ccc3ccccc3n2)nc1 | n | n | n | 162 | 153 | 4.7 | 200 | n | n
Clc1ccc(-c2nn3c(-c4ccccc4)nnc3s2)cc1 | n | n | n | n | n | n | x | x | x
